# Measurements collected from several papers.
# Compare with care: the assays were run in different laboratories.
SMILES,system,setting,Cmax
[2H]C([2H])([2H])n1cc2cc(Nc3nc(=O)n(Cc4ncn(C)n4)c(=O)n3Cc3cc(F)c(F)cc3F)c(Cl)cc2n1,"male Sprague-Dawley rat, plasma","intravenous, 5 mg/kg",23900 ng/mL
CCCCCCCC(=O)N[C@@H](CCCCN)C(=O)N[C@@H](CCCCN)C(=O)N[C@@H](C)C(=O)N[C@@H](CC(C)C)C(=O)N[C@@H](CCCCN)C(=O)N[C@@H](CC(C)C)C(=O)N[C@@H](C)C(=O)N[C@@H](CCCCN)C(=O)N[C@@H](CCCCN)C(=O)N1CCC[C@H]1C(=O)N[C@@H](CC(C)C)C(=O)N[C@@H](CCCCN)C(=O)N[C@@H](CC(C)C)C(=O)N[C@@H](CC(C)C)C(=O)N[C@@H](CCCCN)C(N)=O,"male Sprague-Dawley rat, blood","intravenous, 3 mg/kg, infusion",273 ng/mL
Cn1cnc(Cn2c(=O)[nH]/c(=N\c3cc4cn(C)nc4cc3Cl)n(Cc3cc(F)c(F)cc3F)c2=O)n1,"male Sprague-Dawley rat, plasma","oral, 25 mg/kg",59200 ng/mL
N=c1c2c(-c3ccccc3)c(-c3ccccc3)n(Cc3ccccc3)c2ncn1[C@H]1CC[C@H](O)CC1,"male Sprague-Dawley rat, plasma","oral, 2 mg/kg, single dose",133 ng/mL
[2H]C([2H])(c1cc(F)c(F)cc1F)n1c(=O)n(Cc2ncn(C)n2)c(=O)[nH]/c1=N\c1cc2cn(C)nc2cc1Cl,"male Sprague-Dawley rat, plasma","intravenous, 5 mg/kg",25200 ng/mL
O=C(Nc1cccnn1)N1CCN([C@@H]2CCOc3cc(C(F)(F)F)ccc32)CC1,"male Sprague-Dawley rat, plasma","oral, 3 mg/kg",1520 nM
CCCCCn1nc(C(=O)Nc2cccc3ccccc23)c2ccccc21,"male Long-Evans rat, plasma","intraperitoneal, 3 mg/kg",213 ng/mL
COC(=O)C(NC(=O)c1cn(CCCCCF)c2ccccc12)C(C)(C)C (centres unmarked),"male Sprague-Dawley rat, plasma","subcutaneous, 200 µg/kg",6.2 ng/mL
COc1ncccc1-c1cnn2ccc(N3CCN(C(=O)OC(C)C)CC3)nc12,"rat, plasma","oral, 10 mg/kg",3100 nM
O=C([O-])C(=O)[O-].[NH-][C@@H]1CCCC[C@H]1[NH-].[Pt+4] (relative stereo),"rat, plasma","oral, 10 mg/kg",32 ng/mL
CCC[C@@](N)(CO)CCc1ccc(OCCCCCC(C)C)cc1,"rat, plasma","oral, 100 mg/kg",1030 nM
